Source: ChEMBL document CHEMBL4033757, “Efficient Divergent Synthesis of New Immunostimulant 4″-Modified α-Galactosylceramide Analogues” (ACS Med Chem Lett, 2017)
The source made the active and inactive calls.

Experiments:
iNKT = assay: Immunostimulatory activity in human iNKT cells cocultured with HeLa CD1d cells assessed as induction of IFNgamma levels at 0.01 to 1 nM after 24 hrs by ELISA; type: functional, cell-based
In short: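 Human iNKT cells cocultured with HeLa cells expressing CD1d plus glycolipid at varying concentrations. After 24 h incubation, IFN-γ in the culture measured by ELISA.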

Mus musculus [1] = assay: Immunostimulatory activity in C57BL/6 mouse assessed as induction of IFNgamma levels in serum at 2.0 x 10^-4 […], ip measured after 16 hrs by ELISA; type: functional, organism-based
In short: (§1)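 C57BL/6 mice dosed intraperitoneally with 5 μg glycolipid per animal (stated as 2.0 × 10–4 […]). Serum collected and cytokines quantified by ELISA: IFN-γ at 16 h post-injection, IL-4 at 4 h post-injection.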

Mus musculus [2] = assay: Immunostimulatory activity in C57BL/6 mouse assessed as induction of IL-4 levels in serum at 2.0 x 10^-4 […], ip measured after 4 hrs by ELISA; type: functional, organism-based; in short: as §1

Measured: Activity

C=C1[C@@H](CO)O[C@H](OC[C@H](NC(=O)CCCCCCCCCCCCCCCCCCCCCCCCC)[C@H](O)[C@H](O)CCCCCCCCCCCCCC)[C@H](O)[C@H]1O
active: iNKT | Mus musculus [1] | Mus musculus [2]

CCCCCCCCCCCCCCCCCCCCCCCCCC(=O)N[C@@H](CO[C@H]1O[C@H](CO)[C@H](OC(=O)Nc2cccc3ccccc23)[C@H](O)[C@H]1O)[C@H](O)[C@H](O)CCCCCCCCCCCCCC
active: iNKT | Mus musculus [1] | Mus musculus [2]

CCCCCCCCCCCCCCCCCCCCCCCCCC(=O)N[C@@H](CO[C@H]1O[C@H](CO)[C@H](OCc2ccc(Cl)cc2)[C@H](O)[C@H]1O)[C@H](O)[C@H](O)CCCCCCCCCCCCCC
active: iNKT | Mus musculus [1] | Mus musculus [2]

CCCCCCCCCCCCCCCCCCCCCCCCCC(=O)N[C@@H](CO[C@H]1O[C@H](CO)[C@H](O)[C@H](O)[C@H]1O)[C@H](O)[C@H](O)CCCCCCCCCCCCCC
active: iNKT | Mus musculus [1] | Mus musculus [2]

CCCCCCCCCCCCCCCCCCCCCCCCCC(=O)N[C@@H](CO[C@H]1O[C@H](CO)[C@H](OC)[C@H](O)[C@H]1O)[C@H](O)[C@H](O)CCCCCCCCCCCCCC
active: iNKT | Mus musculus [1] | Mus musculus [2]

CCCCCCCCCCCCCCCCCCCCCCCCCC(=O)N[C@@H](CO[C@H]1O[C@H](CO)[C@@H](NC(=O)Nc2cccc3ccccc23)[C@H](O)[C@H]1O)[C@H](O)[C@H](O)CCCCCCCCCCCCCC
active: iNKT | Mus musculus [1] | Mus musculus [2]
